# Calls of active or inactive are those of the source. No cut-off for these calls is given here.
# Experiments:
# KB = assay: Cytotoxicity against human KB cells by colorimetric method; assay type: functional, cell-based
# Outline: (§1)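 Human epidermoid carcinoma KB, breast cancer MCF7 and small cell lung cancer NCI-H187 lines assayed by the Skehan colorimetric method. Test samples at a maximum final concentration of 50 μg/mL. Doxorubicin served as reference. Values are reported as IC50.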
# NCI-H187 = assay: Cytotoxicity against human NCI-H187 cells by colorimetric method; assay type: functional, cell-based; outline: as §1
# Plasmodium falciparum [1] = assay: Antimalarial activity against Plasmodium falciparum K1 assessed as reduction in parasite growth measuring [3H]-hypoxanthine uptake by microculture radioisotope technique; assay type: functional, organism-based
# Outline: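 P. falciparum K1 (multidrug-resistant) cultured in vitro by Trager–Jensen method. Growth inhibition read as [3H]-hypoxanthine uptake in a microculture radioisotope assay (Desjardins method). Samples tested up to a maximum final concentration of 10 μg/mL. IC50 taken as the concentration giving 50% reduction in parasite growth. Dihydroartemisinin served as reference.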
# [2] = tested on: Mycobacterium tuberculosis; assay: Antimycobacterial activity against Mycobacterium tuberculosis H37Ra at 50 ug/ml by MABA; assay type: functional, organism-based
# Outline: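 M. tuberculosis H37Ra was tested in vitro by microplate Alamar Blue assay (MABA). 50 μg/mL was the highest test concentration. Isoniazid was run as the reference standard.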
# MCF7 = assay: Cytotoxicity against human MCF7 cells by colorimetric method; assay type: functional, cell-based; outline: as §1
# Plasmodium falciparum [3] = assay: Antimalarial activity against Plasmodium falciparum K1 assessed as reduction in parasite growth measuring [3H]-hypoxanthine uptake at 10 ug/ml by microculture radioisotope technique; assay type: functional, organism-based
# [4] = Homo sapiens, MCF7, read-out: IC50
compound,measurement,setting,value
COc1cccc2c1C(=O)c1c(O)c3c(c(O)c1C2=O)C[C@@](O)(C(=O)CO)C[C@@H]3O[C@H]1C[C@H](N)[C@H](O)[C@H](C)O1 [DOXORUBICIN],IC50,KB,0.38 µM
same,IC50,NCI-H187,0.12 µM
C[C@H]1[C@@H](O)O[C@@H]2O[C@@]3(C)CC[C@H]4[C@H](C)CC[C@@H]1[C@@]24OO3 [ARTENIMOL],IC50,Plasmodium falciparum [1],0.00142 µM
COc1cc(CCCc2cc(OC)c(O)c(OC)c2)ccc1O,IC50,KB,46 µM
same,Activity,[2],inactive
same,IC50,NCI-H187,42.1 µM
same,IC50,Plasmodium falciparum [1],14.5 µM
same,IC50,MCF7; [4],72 µM
"COc1cc([C@@H]2CCc3cc(OC)c(OC)cc3O2)ccc1O [(2S)-4'-HYDROXY-6,7,3'-TRIMETHOXYFLAVAN]",IC50,KB,106 µM
same,Activity,Plasmodium falciparum [3],inactive
same,Activity,[2],inactive
same,IC50,NCI-H187,125 µM
same,IC50,MCF7; mcf7,Not Active
"COc1ccc2c(c1)O[C@H](c1ccc(O)c(OC)c1)CC2 [(2S)-4'-HYDROXY-7,3'-DIMETHOXYFLAVAN]",IC50,KB,97.9 µM
same,Activity,Plasmodium falciparum [3],inactive
same,Activity,[2],inactive
same,IC50,NCI-H187,60.2 µM
same,IC50,MCF7; [4],88.4 µM
"COc1cc(OC)c2c(c1)O[C@H](c1ccc(O)c(O)c1)CC2 [(2S)-3',4'-DIHYDROXY-5,7-DIMETHOXYFLAVAN]",IC50,KB,31.8 µM
same,Activity,[2],inactive
same,IC50,NCI-H187,10.4 µM
same,IC50,Plasmodium falciparum [1],9.66 µM
same,IC50,MCF7; [4],49.1 µM
COc1cc(CCCc2c(OC)cc(O)cc2OC)ccc1O,IC50,KB,49.3 µM
same,Activity,Plasmodium falciparum [3],inactive
same,Activity,[2],inactive
same,IC50,NCI-H187,96 µM
same,IC50,MCF7; [4],64.2 µM
"COc1cc2c(cc1OC)O[C@H](c1ccc(O)c(O)c1)CC2 [(2S)-3',4'-DIHYDROXY-6,7-DIMETHOXYFLAVAN]",IC50,KB,43.1 µM
same,Activity,[2],inactive
same,IC50,NCI-H187,51.4 µM
same,IC50,Plasmodium falciparum [1],15.7 µM
same,IC50,MCF7; [4],75 µM
COc1cc(CCCc2cc(O)c(OC)cc2OC)ccc1O,IC50,KB,24.6 µM
same,Activity,Plasmodium falciparum [3],inactive
same,Activity,[2],inactive
same,IC50,NCI-H187,34.6 µM
same,IC50,MCF7; [4],23.1 µM
COc1cc([C@@H]2CCc3cc(O)c(OC)cc3O2)ccc1O,IC50,KB,69 µM
same,Activity,Plasmodium falciparum [3],inactive
same,Activity,[2],inactive
same,IC50,NCI-H187,76.5 µM
same,IC50,MCF7; [4],90.1 µM
COc1cc2c(cc1O)CC[C@@H](c1ccc(O)c(O)c1)O2,IC50,KB,24.6 µM
same,Activity,[2],inactive
same,IC50,NCI-H187,72 µM
same,IC50,Plasmodium falciparum [1],13 µM
same,IC50,MCF7; [4],110 µM

# Source: ChEMBL document CHEMBL2407025, “Antiplasmodial and cytotoxic flavans and diarylpropanes from the stems of Combretum griffithii” (J Nat Prod, 2013)
